# Sampled rows, rich in hits. Any-hit rate of the full collection: about 5.9%.
# IDH1 R132H inh – inhibitors of IDH1 R132H reductase, primary screen, biochemical, plate reader, single point; inhibition, % at 10 µM; Isocitrate dehydrogenase [NADP] cytoplasmic (Homo sapiens), O75874; AID 624101, 2012; actives 0.18% (n = 70,000); diaphorase/resazurin fluorescence, 60 min; in the data active means inhibition above about 34%; inconclusive means no clear call, values can overlap the other calls; inactive means below about 11%;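 further: 0% = DMSO and 100% = no enzyme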
# Target sequence (O75874 whole entry R132H): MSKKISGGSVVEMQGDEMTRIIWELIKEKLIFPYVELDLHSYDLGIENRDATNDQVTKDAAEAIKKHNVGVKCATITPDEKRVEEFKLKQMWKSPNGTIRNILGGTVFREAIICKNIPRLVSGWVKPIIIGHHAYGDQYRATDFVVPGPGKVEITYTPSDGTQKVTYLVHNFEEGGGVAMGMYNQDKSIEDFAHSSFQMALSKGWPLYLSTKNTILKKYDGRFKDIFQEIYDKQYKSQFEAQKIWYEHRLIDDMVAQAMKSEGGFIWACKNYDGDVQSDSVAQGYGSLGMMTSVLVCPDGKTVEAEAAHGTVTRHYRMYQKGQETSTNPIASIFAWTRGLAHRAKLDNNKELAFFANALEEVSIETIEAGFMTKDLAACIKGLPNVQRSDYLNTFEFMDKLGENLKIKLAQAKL
# GASC1 inh – inhibitors of GASC-1 (KDM4C) histone demethylase, primary screen, biochemical, single concentration HTS. Lysine-specific demethylase 4C (Homo sapiens), Q9H3R0. GST-KDM4C 2-372, H3K9me3 peptide, LANCE TR-FRET. inhibition, % at 12.5 µM. actives 0.15% (n = 96,000). AID 720574, 2013;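 active means mean replicate inhibition above about 25%, with at least 55% of replicates also reaching it, limit read from the data, passing the limit was not always enough; inconclusive means only one of those two conditions met; inactive means neither condition met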
# Target sequence (Q9H3R0 2-372 limits assumed): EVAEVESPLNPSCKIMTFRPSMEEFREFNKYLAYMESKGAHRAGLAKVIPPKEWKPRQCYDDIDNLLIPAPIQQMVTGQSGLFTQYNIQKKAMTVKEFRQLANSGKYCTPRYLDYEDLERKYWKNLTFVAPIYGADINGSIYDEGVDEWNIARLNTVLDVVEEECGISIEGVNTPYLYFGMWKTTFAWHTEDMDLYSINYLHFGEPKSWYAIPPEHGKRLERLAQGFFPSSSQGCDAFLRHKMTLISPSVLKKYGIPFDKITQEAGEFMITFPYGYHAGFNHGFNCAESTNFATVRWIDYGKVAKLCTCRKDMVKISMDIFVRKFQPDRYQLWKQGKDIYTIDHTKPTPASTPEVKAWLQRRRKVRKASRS
#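 Material: GST-tagged GASC-1 (JMJD2C) catalytic fragment, aa 2-372 / Quantity: enzyme final amount 10 nM / Medium: HEPES buffer, pH 7.5, plus ascorbate / Doses: one test concentration per compound / Incubation: 30 min reaction, 60 min detection, RT / Measured by: LANCE TR-FRET / Read-out: inhibition from TR-FRET ratio decrease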
# T cruzi growth-1 – T. cruzi intracellular proliferation inhibitors, primary screen, cell-based, beta-gal Tulahuen parasites, NIH3T3 host, luminescence; inhibition, % at 8.34 µM; actives 5.9% (n = 77,000); T. cruzi beta-gal in NIH3T3, GalScreen luminescence, 90 h;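 active means mean inhibition above about 93%, with at least 55% of replicates each passing it, limit read from the data, passing the limit was not always enough; inconclusive means only one of those two conditions holds; inactive means neither condition holds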
# Pf Dd2 inh – P. falciparum Dd2 growth inhibitors, primary screen, SYBR Green fluorescence, single dose replicates; activity change, % at 10 µM; 72 h; stronger effect = lower value; actives 2.3% (n = 94,000); AID 1159554, 2015; in the data active means activity change below about -80%; inconclusive means no clear call, values can overlap the other calls
# T cruzi growth-2 – T. cruzi intracellular proliferation inhibitors, confirmation, cell-based, NIH3T3 host, beta-gal parasite, luminescence, cherry-pick. T. cruzi beta-gal in NIH3T3, GalScreen luminescence, 90 h. actives 72% (n = 5,600). AID 651739, 2012. inhibition, % at 8.35 µM. shares compounds with T cruzi growth-1;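 active means mean replicate inhibition above about 95% and at least 55% of replicates individually reaching it, limit read from the data; inconclusive means only one of the two criteria is met; inactive means neither criterion is met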
# T cruzi growth-3 – inhibitors of intracellular T. cruzi replication, confirmation, NIH3T3 host cells, beta-gal parasites, cherry-pick, set 2. shares compounds with T cruzi growth-1. actives 21% (n = 5,600). inhibition, % at 2.09 µM. T. cruzi beta-gal in NIH3T3, GalScreen luminescence, 90 h;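 active means mean inhibition above about 95%, with at least 55% of replicates also reaching it, limit read from the data; inconclusive means meets just one of the two conditions; inactive means meets neither condition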;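 further: plate controls were neutral control median for no effect and positive control median for full effect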
# NIH3T3 tox – cytotoxicity in mouse NIH/3T3 fibroblasts, confirmation, cytotoxicity control for T. cruzi proliferation inhibitor project, cell-based, cherry-pick, single point. shares compounds with T cruzi growth-1. NIH/3T3 viability, CellTiter-Glo ATP luminescence, 90 h. cytotoxicity (signal decrease), % at 8.35 µM. actives 14% (n = 5,600);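 active means mean signal decrease across replicates above about 35% based on untreated-well scatter, with enough replicates individually passing, limit read from the data; inconclusive means no rule stated though some were filed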;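 further: 0% = median of neutral control wells and 100% = median of positive control wells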
# NIH3T3 tox 2 – NIH/3T3 fibroblast cytotoxicity, confirmation, cytotoxicity control, cell-based, cherry-pick, single point, set 2; shares compounds with T cruzi growth-1; NIH/3T3 viability, CellTiter-Glo ATP luminescence, 90 h; inhibition, % at 24.9 µM; actives 56% (n = 5,600);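 active means mean loss of cell viability signal at or above a set limit, and enough replicates individually reaching it; inconclusive means meets only the mean limit or only the replicate share; inactive means meets neither condition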;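 further: 0% = median of neutral control wells and 100% = median of positive control wells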
# Starred values were filed as active, the others as inactive; u = inconclusive; x = no result given; ! = repeats disagree.
SMILES,IDH1 R132H inh,GASC1 inh,T cruzi growth-1,Pf Dd2 inh,T cruzi growth-2,T cruzi growth-3,NIH3T3 tox,NIH3T3 tox 2
COc1ccc(S(=O)(=O)N(C)C[C@H]2OCCCC[C@@H](C)Oc3ccc(NS(=O)(=O)c4ccccc4)cc3C(=O)N([C@H](C)CO)C[C@H]2C)cc1,x,-1.4,115.3*,x,107.8*,63.6,7.3,-2.5
C[C@@H]1CCCCO[C@H](CN(C)C(=O)Nc2ccccc2)[C@H](C)CN([C@H](C)CO)C(=O)c2cc(NC(=O)Nc3ccc(F)cc3)ccc2O1,x,-2.0,102.2*,-85.4*,104.1*,107.6*,-5.4,-26.5
CC1CCc2c(sc(NC(=O)CCN3C(=O)c4ccccc4C3=O)c2C#N)C1 (stereo not given),-0.1,x,x,x,x,x,x,x
N#Cc1ccc(-c2ccc([C@H]3[C@@H](CO)N4CCCCN(C(=O)Nc5ccc(F)cc5)C[C@H]34)cc2)cc1,x,-0.7,97.8*,-48.8,105.3*,105.0*,32.2,104.3*
Cc1ccc(S(=O)(=O)N(C)C[C@H]2OCCCC[C@H](C)Oc3ccc(NS(=O)(=O)c4ccc(Cl)cc4)cc3C(=O)N([C@H](C)CO)C[C@@H]2C)cc1,x,-0.8,96.6*,-15.9,100.2*,118.9*,17.0,10.7
CCc1ccc(-n2c(C)nnc2SCC(=O)Nc2ccc(OC)cc2)cc1,0.6,x,x,x,x,x,x,x
COc1ccccc1-c1ccc2c(c1)O[C@H](CN(C)S(=O)(=O)c1ccc(C)cc1)[C@H](C)CN([C@@H](C)CO)S2(=O)=O,x,-2.0,127.7*,-46.5,104.4*,u,u,58.2*
COc1cccc(OC)c1C(=O)Nc1ccc(Cl)c(-c2nc3ncccc3o2)c1,-0.2,x,x,x,x,x,x,x
C/C=C/c1ccc2c(c1)O[C@H](CN(C)C(=O)Nc1ccc(C(F)(F)F)cc1)[C@H](C)CN([C@H](C)CO)S2(=O)=O,-3.3,0.0,99.8*,-0.9,96.2*,90.3,38.0*,90.2*
N#Cc1c[nH]c2ccc(NC(=O)/C=C/c3ccc(OC(F)(F)F)cc3)cc12,-1.2,x,x,x,x,x,x,x
Cc1ccc(S(=O)(=O)Nc2ccc3c(c2)C(=O)N([C@H](C)CO)C[C@H](C)[C@H](CN(C)C(=O)Nc2ccccc2)OCCCC[C@H](C)O3)cc1,2.0,-0.4,99.9*,-31.4,108.7*,42.7,-11.2,-5.2
COc1ccc(S(=O)(=O)N(C)C[C@@H]2OCCCC[C@H](C)Oc3ccc(NS(=O)(=O)c4ccc(C)cc4)cc3C(=O)N([C@@H](C)CO)C[C@H]2C)cc1,-1.3,0.3,30.8,-55.9,x,x,x,x
OC[C@H]1[C@H](c2ccc(C#CC3(O)CCCC3)cc2)[C@@H]2CN(Cc3cccnc3)CCCCN12,x,1.4,108.0*,8.1,98.2*,75.5,-0.2,-17.6
COc1ccc(S(=O)(=O)N(C)CC(=O)Nc2ccc(Cl)c(Cl)c2)cc1,0.2,x,x,x,x,x,x,x
COc1ccc(OC)c(NC(=O)COc2cc(C)c(Br)cc2C)c1,0.3,x,x,x,x,x,x,x
COc1ccccc1-c1ccc2c(c1)O[C@H](CN(C)S(=O)(=O)c1ccccc1)[C@@H](C)CN([C@@H](C)CO)S2(=O)=O,x,x,92.9*,-56.3,95.1*,20.4,35.8*,46.5*
C[C@@H]1CN([C@H](C)CO)C(=O)c2cc(NC(=O)Nc3ccc(C(F)(F)F)cc3)ccc2O[C@H]1CN(C)Cc1ccc(-c2ccccc2)cc1,0.4,-0.9,122.5*,-9.9,88.9,u,84.0*,102.3*
C[C@@H]1CN([C@@H](C)CO)S(=O)(=O)c2ccc(C#CC3CCCC3)cc2O[C@@H]1CN(C)C(=O)c1cccc(F)c1,-0.6,0.2,118.4*,-40.3,101.6*,97.5*,18.6,105.6*
O=S(=O)(Cc1ccccc1)N1CCCCN2[C@H](CO)[C@@H](c3ccc(-c4ccc(F)cc4)cc3)[C@@H]2C1,x,0.0,108.5*,0.3,108.1*,52.5,23.0,102.4*
Cc1ccc(-c2nnc3c4ccccc4c(C)nn23)cc1S(=O)(=O)NC1CCCCC1,0.0,x,x,x,x,x,x,x
CC(C)C#Cc1ccc2c(c1)O[C@@H](CN(C)CC1CCCC1)[C@H](C)CN([C@@H](C)CO)S2(=O)=O,0.0,-0.8,91.9*,-55.7,105.5*,52.6,40.7*,103.3*
CCC(=O)N1CCC2(CC1)CN(S(C)(=O)=O)[C@H](CO)c1c2c2ccc(OC)cc2n1C,x,1.0,x,25.7,x,x,x,x
COc1ccccc1NC(=O)N1CCCCN2[C@@H](CO)[C@@H](c3ccc(-c4ccccc4)cc3)[C@@H]2C1,x,x,u,-70.5,104.3*,86.7,61.1*,104.1*
Cc1ccc(NC(=O)C2Cc3ccccc3CN2S(=O)(=O)c2ccc(C)cc2)cc1 (stereo not given),-0.6,x,x,x,x,x,x,x
COc1ccc(NC(=O)N(C)C[C@H]2Oc3c(NC(=O)CCCCCC(=O)Nc4ccccc4N)cccc3C(=O)N([C@@H](C)CO)C[C@@H]2C)cc1,x,-2.0,x,-25.5,x,x,x,x
SMILES,IDH1 R132H inh,GASC1 inh,T cruzi growth-1,Pf Dd2 inh,T cruzi growth-2,T cruzi growth-3,NIH3T3 tox,NIH3T3 tox 2
CCc1cccc(C)c1NC(=O)COc1ccc(NC(C)=O)cc1,0.3,x,x,x,x,x,x,x
COc1ccc(C)cc1S(=O)(=O)NCc1ccncc1,0.2,x,x,x,x,x,x,x
C[C@H]1CN([C@@H](C)CO)C(=O)c2cccc(NC(=O)Nc3cccc4ccccc34)c2O[C@H]1CN(C)C(=O)Nc1ccc(F)cc1,-0.6,-0.3,115.6*,-28.1,108.9*,92.6,-0.3,u
O=c1sc(N2CCN(C3CCCCC3)CC2)nc2ccsc12,1.5,x,x,x,x,x,x,x
O=S(=O)(Cc1ccccc1)N1CCCCN2[C@@H](CO)[C@H](c3ccc(-c4ccc(F)cc4)cc3)[C@@H]2C1,x,-1.4,94.4,-31.1,x,x,x,x
CC(C)C#Cc1ccc([C@@H]2[C@@H](CO)N(C(=O)C3CCC3)[C@H]2C#N)cc1,x,0.2,100.5*,-7.7,99.6*,69.0,2.1,31.4*
C[C@@H]1CN([C@H](C)CO)C(=O)c2cc(NC(=O)Nc3ccccc3)ccc2O[C@H]1CN(C)Cc1ccc(C(F)(F)F)cc1,0.1,1.2,16.5,-22.1,x,x,x,x
COc1ccc(CN(C)C[C@@H]2OCCCC[C@H](C)Oc3ccc(NC(=O)C4CCCCC4)cc3C(=O)N([C@@H](C)CO)C[C@H]2C)cc1,1.4,-0.5,79.8,-68.7,x,x,x,x
CSc1ccccc1NC(=O)CN(C)S(=O)(=O)c1ccc(Cl)cc1,0.1,x,x,x,x,x,x,x

# Screening results from PubChem BioAssay.
